Each structure is given as a SMILES string.

One assay has as its target UniProt Q9WVD9. To be noted: stereoisomer not certain. A digest of the protocol: (§1)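 Transient luciferase assays in mammalian cell lines were common, though methods varied by source. The values come from published papers and their supplementary material, with extra details from the original authors when needed. Responsive refers to a measured signal the original authors judged statistically different from baseline, and non-responsive (inactive) to the remainder.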

A further assay has as its target T1, UniProt Q9WVN5.
T1 sequence (whole entry): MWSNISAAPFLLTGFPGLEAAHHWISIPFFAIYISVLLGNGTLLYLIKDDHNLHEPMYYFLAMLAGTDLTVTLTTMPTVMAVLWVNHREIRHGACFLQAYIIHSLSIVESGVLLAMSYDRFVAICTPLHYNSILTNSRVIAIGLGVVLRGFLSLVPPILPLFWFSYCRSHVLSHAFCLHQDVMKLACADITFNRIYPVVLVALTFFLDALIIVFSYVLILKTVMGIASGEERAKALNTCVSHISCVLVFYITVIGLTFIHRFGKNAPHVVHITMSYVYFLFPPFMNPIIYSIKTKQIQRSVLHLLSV
To be noted: stereoisomer not certain. A digest of the protocol:
as §1
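Further: active if original authors judged signal statistically different from baseline.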

UniProt Q9WVD9, sequence (Q9WVD9 as listed by the source): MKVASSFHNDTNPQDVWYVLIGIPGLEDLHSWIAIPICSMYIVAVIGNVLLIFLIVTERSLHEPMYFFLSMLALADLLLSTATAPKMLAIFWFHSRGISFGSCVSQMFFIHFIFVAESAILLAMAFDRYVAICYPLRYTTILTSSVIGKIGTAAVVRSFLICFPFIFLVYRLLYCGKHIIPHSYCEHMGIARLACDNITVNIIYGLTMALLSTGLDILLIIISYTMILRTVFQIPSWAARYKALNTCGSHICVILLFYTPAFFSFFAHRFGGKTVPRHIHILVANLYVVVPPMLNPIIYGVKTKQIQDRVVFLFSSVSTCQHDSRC

Take `CCOC(=O)C(C)C`: the “odorant receptor agonist call” value in the assay with UniProt Q9WVD9 and in the assay with UniProt Q9WVN5 was “inactive” in each case.

On to `CCCCOC(=O)C(C)OC(=O)CCC` (stereo not drawn), for which the “odorant receptor agonist call” value with UniProt Q9WVD9 and with UniProt Q9WVN5 was “inactive” each time.

Take `CCCCCCO`: the “odorant receptor agonist call” value in the assay with UniProt Q9WVD9 and in the assay with UniProt Q9WVN5 was “inactive” each time.

`CCC(C(=O)O)c1ccccc1` (stereo not drawn): the “odorant receptor agonist call” value in the assay with UniProt Q9WVD9 and with UniProt Q9WVN5 was “inactive” throughout.

As to `CCCCCCCC(C)=O`, the “odorant receptor agonist call” value with UniProt Q9WVD9 and with UniProt Q9WVN5 was “inactive” each time.

As for `CCCCCCCC(=O)[O-].[H+]`, the “odorant receptor agonist call” value with UniProt Q9WVD9 and in the assay with UniProt Q9WVN5 was “inactive” each time.

As for `COc1cc(C(=O)O)ccc1O`, the “odorant receptor agonist call” value with UniProt Q9WVD9 and in the assay with UniProt Q9WVN5 was “inactive” each time.

On to `CCCCCCC(C)=O`, for which the “odorant receptor agonist call” value in the assay with UniProt Q9WVD9 and with UniProt Q9WVN5 was “inactive” throughout.

On to `CCCCCCCCS`, for which the “odorant receptor agonist call” value with UniProt Q9WVD9 and with UniProt Q9WVN5 was “inactive” each time.

As to `C=CCOC(=O)CCCCCC`, the “odorant receptor agonist call” value in the assay with UniProt Q9WVD9 and with UniProt Q9WVN5 was “inactive” throughout.

With `CCCCCC(=O)CC`, the “odorant receptor agonist call” value with UniProt Q9WVD9 and with UniProt Q9WVN5 was “inactive” each time.

`CCCCCCCCCS`: the “odorant receptor agonist call” value with UniProt Q9WVD9 and with UniProt Q9WVN5 was “inactive” throughout.

On to `CC(C)=CCCC(C)=CCO`, for which the “odorant receptor agonist call” value in the assay with UniProt Q9WVD9 and in the assay with UniProt Q9WVN5 was “inactive” each time.

For `CCCCC(=O)O`, the “odorant receptor agonist call” value with UniProt Q9WVD9 is “inactive”. In addition, in the assay with UniProt Q9WVN5, the “odorant receptor agonist call” value was “active”.

Regarding `O=C1CCOc2ccccc21`, the “odorant receptor agonist call” value with UniProt Q9WVD9 and in the assay with UniProt Q9WVN5 was “inactive” each time.

With `CCCCCCCCCO`, the “odorant receptor agonist call” value in the assay with UniProt Q9WVD9 and with UniProt Q9WVN5 was “inactive” each time.

On to `CCC(=O)C(=O)CC`, for which the “odorant receptor agonist call” value with UniProt Q9WVD9 and with UniProt Q9WVN5 was “inactive” in each case.

With `CCCCCO`, the “odorant receptor agonist call” value in the assay with UniProt Q9WVD9 and in the assay with UniProt Q9WVN5 was “inactive” throughout.

For the compound `CCCCCCCCCC(=O)[O-].[H+]`, the “odorant receptor agonist call” value with UniProt Q9WVD9 and with UniProt Q9WVN5 was “inactive” each time.

As for `CCCCC(C)=O`, the “odorant receptor agonist call” value in the assay with UniProt Q9WVD9 and with UniProt Q9WVN5 was “inactive” throughout.

`C=C(C)C1CCC(C)C(=O)C1` (stereo not drawn): the “odorant receptor agonist call” value with UniProt Q9WVD9 and with UniProt Q9WVN5 was “inactive” throughout.

`CCCCCCCCC(=O)O`: the “odorant receptor agonist call” value with UniProt Q9WVD9 and in the assay with UniProt Q9WVN5 was “inactive” throughout.

Consider `CCCCCOC(=O)CCCCC`, for which the “odorant receptor agonist call” value with UniProt Q9WVD9 and with UniProt Q9WVN5 was “inactive” each time.

As to `CCCCCCCCO`, the “odorant receptor agonist call” value with UniProt Q9WVD9 and with UniProt Q9WVN5 was “inactive” throughout.

Consider `CCCCCCCO`, for which the “odorant receptor agonist call” value with UniProt Q9WVD9 and with UniProt Q9WVN5 was “inactive” in each case.

Turning to `CCCC(C)=O`, the “odorant receptor agonist call” value with UniProt Q9WVD9 and with UniProt Q9WVN5 was “inactive” throughout.

As for `CCCCC(=O)CC`, the “odorant receptor agonist call” value with UniProt Q9WVD9 and with UniProt Q9WVN5 was “inactive” throughout.

For the compound `CCCCCCCCCCO`, the “odorant receptor agonist call” value in the assay with UniProt Q9WVD9 and in the assay with UniProt Q9WVN5 was “inactive” in each case.

As to `O=C(c1ccccc1)c1ccccc1`, the “odorant receptor agonist call” value with UniProt Q9WVD9 and in the assay with UniProt Q9WVN5 was “inactive” in each case.

With `CC(C)=CCCC(C)CCO` (stereo not drawn), the “odorant receptor agonist call” value with UniProt Q9WVD9 and with UniProt Q9WVN5 was “inactive” each time.

As to `O=C1Cc2ccccc2O1`, in the assay with UniProt Q9WVD9, the “odorant receptor agonist call” value is “inactive”. The “odorant receptor agonist call” value with UniProt Q9WVN5 was “active”.

In the case of `CCCC(=O)C(C)=O`, the “odorant receptor agonist call” value with UniProt Q9WVD9 and with UniProt Q9WVN5 was “inactive” each time.

For the compound `CC(=O)OCc1ccccc1`, the “odorant receptor agonist call” value in the assay with UniProt Q9WVD9 and in the assay with UniProt Q9WVN5 was “inactive” each time.

In the case of `CCCCOC=O`, the “odorant receptor agonist call” value in the assay with UniProt Q9WVD9 and with UniProt Q9WVN5 was “inactive” each time.

On to `c1ccccc1`, for which the “odorant receptor agonist call” value in the assay with UniProt Q9WVD9 and with UniProt Q9WVN5 was “inactive” in each case.

As to `CC12CCC(CC1=O)C2(C)C` (stereo not drawn), the “odorant receptor agonist call” value in the assay with UniProt Q9WVD9 and in the assay with UniProt Q9WVN5 was “inactive” throughout.

With `CCC(=O)O`, the “odorant receptor agonist call” value in the assay with UniProt Q9WVD9 and with UniProt Q9WVN5 was “inactive” each time.

As for `CCCCCC1=C(C)CCC1=O`, the “odorant receptor agonist call” value with UniProt Q9WVD9 and with UniProt Q9WVN5 was “inactive” throughout.

On to `CCCCCCC(=O)[O-].[H+]`, for which the “odorant receptor agonist call” value with UniProt Q9WVD9 and in the assay with UniProt Q9WVN5 was “active” throughout.

With `CCCCCC=O`, the “odorant receptor agonist call” value with UniProt Q9WVD9 is “inactive”. For the same compound, the “odorant receptor agonist call” value with UniProt Q9WVN5 is “active”.

As for `O=c1ccc2ccccc2o1`, the “odorant receptor agonist call” value with UniProt Q9WVD9 and with UniProt Q9WVN5 was “inactive” in each case.

`CC(=O)Oc1ccccc1`: the “odorant receptor agonist call” value with UniProt Q9WVD9 and with UniProt Q9WVN5 was “inactive” throughout.

For `CC(=O)OCC=C(C)C`, the “odorant receptor agonist call” value in the assay with UniProt Q9WVD9 and with UniProt Q9WVN5 was “inactive” each time.

As to `CCCCCCOC(C)=O`, the “odorant receptor agonist call” value in the assay with UniProt Q9WVD9 and with UniProt Q9WVN5 was “inactive” each time.
